These results are taken from article PMC11215724 (Journal of Medicinal Chemistry, 2024).

For series [1] the following is noted: starting compounds; cited from earlier work.
For series [2], the system named is SKM28, SKMel3, WM3248, A375, SW480. Briefly: Cell viability assay, all five cancer cell lines together. It is filed as cell-based.
A further series relates to SKMel3. Briefly: Cell viability assay, SKMel3 melanoma cell line. It is filed as cell-based. Conditions: read-out: IC50 SKMel3; SKMel3 cells.
The next series can be described thus: Mouse pharmacokinetics. In kind it is in vivo. Conditions: single I.V. 3 mg/kg or P.O. 10 mg/kg. The essentials:
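Single dose to mice, either intravenous at 3 mg/kg or oral at 10 mg/kg. Three animals per time point. Plasma concentration–time profiles were used for observed and calculated PK parameters. Animals were watched for treatment-related toxicological signs throughout.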

In another series the test system is WM3248. Briefly: Cell viability assay, WM3248 melanoma cell line. As to conditions: WM3248 cells. It is filed as cell-based.
The test system of the next series is A375. Briefly: Cell viability assay, A375 melanoma cell line. Conditions: A375 cells. It is filed as cell-based.
Another series in a line: Aggregation by NMR. It is filed as physicochemical. As to conditions: Tris buffer. The gist of the method:
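Compound aggregation checked by WaterLOGSY in the NMR binding-assay buffer at three theoretical concentrations, with 200 μM 4-trifluoromethyl benzoic acid as internal reference. Solubility was checked in PBS and Tris buffer by ¹H 1D spectra. Data were processed with 2 Hz exponential line broadening before Fourier transformation.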

A further series is described as follows: Stability in DMSO. It is filed as physicochemical.

On to `CN(C)c1cccc(Nc2cc(-c3ccccc3)nc(C3CCNCC3)n2)c1` [ARN22089], for which, in series [1], the “aggregation by NMR at 100 μM” value is given as “showed aggregation”.

As a reminder, the IC50 is the concentration needed to halve the response being measured. Consider “4-(Piperidin-4-yl)-6-(pyrrolidin-2-yl)-N-(3-(trifluoromethyl)phenyl)-1,3,5-triazin-2-amine [Compound 10]”, for which the “antiproliferative activity in the cancer cell lines (in words)” value in series [2] is “complete loss of activity”. Besides, the IC50 with SKMel3 was > 100 µM.

In the case of `FC(F)(F)c1cccc(Nc2cc(-c3ccccc3)nc(C3CCNCC3)n2)c1` [ARN25062], the “aggregation by NMR at 100 μM” value in series [1] is given as “showed aggregation”.

For `FC(F)(F)c1cc(Nc2nc(-c3ccccc3)cc(C3CCNCC3)n2)ccn1` [Compound 20, 4-Phenyl-6-(piperidin-4-yl)-N-(2-(trifluoromethyl)pyridin-4-yl)pyrimidin-2-amine], the “tolerability during the PK studies” value in the series “Mouse pharmacokinetics” is “well tolerated by all animals”.

As for “4-(1-Methyl-1H-imidazol-5-yl)-6-(piperidin-4-yl)-N-(3-(trifluoromethyl)phenyl)-1,3,5-triazin-2-amine [Compound 8]”, in the series on WM3248, the “decrease of activity on WM3248 compared to 1” value is ~10 fold. Moreover, the “effect on A375 (in words)” value in the series with A375 is given as “annihilating the effect on A375”. Also, the half-maximal inhibitory concentration (IC50) in the series with A375 (read-out: IC50 A375) was > 100 µM.

Take `COc1ccc(Nc2nc(-c3ccccc3)cc(C3CCNCC3)n2)cc1OC` [Compound 15, N-(3,4-Dimethoxyphenyl)-4-phenyl-6-(piperidin-4-yl)pyrimidin-2-amine]: the “tolerability during the PK studies” value in “Mouse pharmacokinetics” is reported as “well tolerated by all animals”.

For the compound `Cn1ccc2ccc(Nc3cc(-c4ccccc4)nc(C4CCNCC4)n3)cc21` [Compound 25, 1-Methyl-N-(6-phenyl-2-(piperidin-4-yl)pyrimidin-4-yl)-1H-indol-6-amine], the “aggregation by NMR (50 μM)” value in “Aggregation by NMR” is recorded as “showed aggregation”.

For the compound `FC(F)(F)c1cccc(Nc2nc(C3=CCNCC3)nc(-c3ccsc3)n2)c1` [Compound 11, 4-(1,2,3,6-Tetrahydropyridin-4-yl)-6-(thiophen-3-yl)-N-(3-(trifluoromethyl)phenyl)-1,3,5-triazin-2-amine], in “Stability in DMSO”, the “stability in DMSO” value was “slight instability in DMSO”.
